Results reported in the M2OR odorant receptor database.

Legend:
Conditions in all cases: stereoisomer not certain
OR10H4 (Homo sapiens) = molecular target: T1, OR10H4 (Homo sapiens) (UniProt Q8NGA5)
T1 sequence (whole entry): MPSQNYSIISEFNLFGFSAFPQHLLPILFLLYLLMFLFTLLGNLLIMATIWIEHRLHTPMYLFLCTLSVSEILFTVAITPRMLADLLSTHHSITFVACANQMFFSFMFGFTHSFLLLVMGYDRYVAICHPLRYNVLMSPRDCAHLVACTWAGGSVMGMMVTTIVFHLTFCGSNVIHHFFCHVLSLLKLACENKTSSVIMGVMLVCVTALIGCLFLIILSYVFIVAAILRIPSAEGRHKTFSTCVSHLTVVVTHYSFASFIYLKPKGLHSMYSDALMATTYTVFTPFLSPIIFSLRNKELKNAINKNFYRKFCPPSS
How it was run: (§1)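 Each receptor–molecule pair is labelled responsive or non-responsive (inactive) according to whether the original authors judged the measured signal statistically different from baseline. The data were taken from the main text and supplementary material of published papers and checked for typos and inconsistencies. Assay methods differed by source, with transient luciferase assays in mammalian cell lines being common.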

OR10H5 (Homo sapiens) = molecular target: T2, OR10H5 (Homo sapiens) (UniProt Q8NGA6)
T2 sequence (whole entry): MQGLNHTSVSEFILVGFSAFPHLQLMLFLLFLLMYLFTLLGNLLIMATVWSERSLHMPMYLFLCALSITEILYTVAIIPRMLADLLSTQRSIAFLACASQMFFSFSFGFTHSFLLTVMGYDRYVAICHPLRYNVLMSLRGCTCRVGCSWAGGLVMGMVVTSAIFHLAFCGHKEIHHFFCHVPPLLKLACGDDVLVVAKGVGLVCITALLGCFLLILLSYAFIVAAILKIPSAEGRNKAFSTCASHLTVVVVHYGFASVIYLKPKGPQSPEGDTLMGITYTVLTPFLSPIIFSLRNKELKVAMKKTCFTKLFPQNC
How it was run: as §1

OR10J1 (Homo sapiens) = molecular target: T3, OR10J1 (Homo sapiens) (UniProt P30954)
T3 sequence (whole entry): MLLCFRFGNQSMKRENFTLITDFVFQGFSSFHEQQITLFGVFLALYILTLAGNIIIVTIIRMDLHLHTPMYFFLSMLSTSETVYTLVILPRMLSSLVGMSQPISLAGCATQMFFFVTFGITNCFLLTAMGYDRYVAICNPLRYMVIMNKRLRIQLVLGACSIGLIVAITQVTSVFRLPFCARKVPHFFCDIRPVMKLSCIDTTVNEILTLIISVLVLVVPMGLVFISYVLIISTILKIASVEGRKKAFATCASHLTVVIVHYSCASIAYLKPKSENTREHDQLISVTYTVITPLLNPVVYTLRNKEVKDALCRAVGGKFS
How it was run: as §1

OR10J3 (Homo sapiens) = molecular target: T4, OR10J3 (Homo sapiens) (UniProt Q5JRS4)
T4 sequence (whole entry): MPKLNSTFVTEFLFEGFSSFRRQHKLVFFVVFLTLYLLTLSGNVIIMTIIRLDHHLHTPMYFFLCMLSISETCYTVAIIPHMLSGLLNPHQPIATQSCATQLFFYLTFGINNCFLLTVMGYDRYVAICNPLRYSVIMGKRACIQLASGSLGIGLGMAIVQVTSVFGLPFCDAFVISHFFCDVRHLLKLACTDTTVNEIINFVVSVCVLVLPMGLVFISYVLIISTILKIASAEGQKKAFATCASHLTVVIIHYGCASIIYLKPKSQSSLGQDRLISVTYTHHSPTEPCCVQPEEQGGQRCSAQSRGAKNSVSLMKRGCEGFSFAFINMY
How it was run: as §1

OR10J5 (Homo sapiens) = molecular target: T5, OR10J5 (Homo sapiens) (UniProt Q8NHC4)
T5 sequence (whole entry): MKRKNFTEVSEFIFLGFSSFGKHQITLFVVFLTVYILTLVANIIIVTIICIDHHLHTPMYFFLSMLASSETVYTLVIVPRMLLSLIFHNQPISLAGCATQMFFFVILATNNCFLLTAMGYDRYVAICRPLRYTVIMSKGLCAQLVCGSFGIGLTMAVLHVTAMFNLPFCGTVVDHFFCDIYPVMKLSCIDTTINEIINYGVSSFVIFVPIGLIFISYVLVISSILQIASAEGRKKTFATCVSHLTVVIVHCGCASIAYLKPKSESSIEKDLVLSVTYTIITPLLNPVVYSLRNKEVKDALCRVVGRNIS
How it was run: as §1

OR10K1 (Homo sapiens) = molecular target: T6, OR10K1 (Homo sapiens) (UniProt Q8NGX5)
T6 sequence (whole entry): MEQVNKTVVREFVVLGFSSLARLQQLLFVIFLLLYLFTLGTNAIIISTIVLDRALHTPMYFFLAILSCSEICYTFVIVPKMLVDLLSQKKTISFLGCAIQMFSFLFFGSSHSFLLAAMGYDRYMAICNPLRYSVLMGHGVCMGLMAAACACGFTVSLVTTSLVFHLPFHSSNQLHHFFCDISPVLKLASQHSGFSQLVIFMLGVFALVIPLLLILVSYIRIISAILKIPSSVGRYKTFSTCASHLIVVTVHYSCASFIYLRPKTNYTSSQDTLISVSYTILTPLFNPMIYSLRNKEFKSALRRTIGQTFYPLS
How it was run: as §1

OR10P1 (Homo sapiens) = molecular target: T7, OR10P1 (Homo sapiens) (UniProt Q8NGE3)
T7 sequence (whole entry): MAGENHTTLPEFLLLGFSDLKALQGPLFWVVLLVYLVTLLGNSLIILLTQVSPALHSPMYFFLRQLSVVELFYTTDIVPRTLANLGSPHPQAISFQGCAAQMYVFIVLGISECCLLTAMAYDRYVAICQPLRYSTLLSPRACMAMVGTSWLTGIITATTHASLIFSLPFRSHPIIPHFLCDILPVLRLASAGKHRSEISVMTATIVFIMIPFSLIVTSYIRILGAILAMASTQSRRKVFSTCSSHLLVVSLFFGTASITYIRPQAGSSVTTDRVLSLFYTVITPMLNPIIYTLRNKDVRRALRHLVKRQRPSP
How it was run: as §1

OR10Q1 (Homo sapiens) = molecular target: T8, OR10Q1 (Homo sapiens) (UniProt Q8NGQ4)
T8 sequence (whole entry): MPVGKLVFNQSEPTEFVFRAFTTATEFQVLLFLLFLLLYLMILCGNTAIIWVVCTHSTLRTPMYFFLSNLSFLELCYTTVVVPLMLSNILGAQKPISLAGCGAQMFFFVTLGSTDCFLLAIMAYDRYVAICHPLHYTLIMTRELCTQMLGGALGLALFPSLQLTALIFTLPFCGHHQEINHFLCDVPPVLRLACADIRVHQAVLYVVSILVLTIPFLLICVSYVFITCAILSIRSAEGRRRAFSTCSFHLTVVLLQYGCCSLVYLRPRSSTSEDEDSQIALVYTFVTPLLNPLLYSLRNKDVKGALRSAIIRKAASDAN
How it was run: as §1

OR10R2 (Homo sapiens) = molecular target: T9, OR10R2 (Homo sapiens) (UniProt Q8NGX6)
T9 sequence (whole entry): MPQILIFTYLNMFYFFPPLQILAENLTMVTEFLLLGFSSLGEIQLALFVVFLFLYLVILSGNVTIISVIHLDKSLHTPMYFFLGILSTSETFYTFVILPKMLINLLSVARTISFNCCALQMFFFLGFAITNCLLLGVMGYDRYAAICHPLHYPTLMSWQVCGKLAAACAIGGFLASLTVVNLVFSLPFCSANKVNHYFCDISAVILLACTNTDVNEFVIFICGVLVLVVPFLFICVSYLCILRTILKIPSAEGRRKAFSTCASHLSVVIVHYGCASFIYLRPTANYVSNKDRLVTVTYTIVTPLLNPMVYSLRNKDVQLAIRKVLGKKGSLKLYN
How it was run: as §1

OR10S1 (Homo sapiens) = molecular target: T10, OR10S1 (Homo sapiens) (UniProt Q8NGN2)
T10 sequence (whole entry): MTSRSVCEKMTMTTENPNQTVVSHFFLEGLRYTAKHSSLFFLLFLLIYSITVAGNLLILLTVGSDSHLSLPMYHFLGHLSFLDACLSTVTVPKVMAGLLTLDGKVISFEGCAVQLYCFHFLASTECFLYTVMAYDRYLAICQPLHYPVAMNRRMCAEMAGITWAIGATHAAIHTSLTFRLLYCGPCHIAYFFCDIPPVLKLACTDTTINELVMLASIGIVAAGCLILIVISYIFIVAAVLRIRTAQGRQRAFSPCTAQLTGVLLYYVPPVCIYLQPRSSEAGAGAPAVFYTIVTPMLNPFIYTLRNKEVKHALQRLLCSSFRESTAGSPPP
How it was run: as §1

OR10T2 (Homo sapiens) = molecular target: T11, OR10T2 (Homo sapiens) (UniProt Q8NGX3)
T11 sequence (whole entry): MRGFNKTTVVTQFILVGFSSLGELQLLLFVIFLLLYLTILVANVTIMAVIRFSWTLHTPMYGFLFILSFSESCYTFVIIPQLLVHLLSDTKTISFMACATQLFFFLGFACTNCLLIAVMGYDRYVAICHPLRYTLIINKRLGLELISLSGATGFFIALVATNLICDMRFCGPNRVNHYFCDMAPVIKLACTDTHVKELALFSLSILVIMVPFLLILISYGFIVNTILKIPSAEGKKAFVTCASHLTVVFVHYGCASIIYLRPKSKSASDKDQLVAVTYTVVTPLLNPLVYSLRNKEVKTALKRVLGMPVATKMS
How it was run: as §1

OR10V1 (Homo sapiens) = molecular target: T12, OR10V1 (Homo sapiens) (UniProt Q8NGI7)
T12 sequence (whole entry): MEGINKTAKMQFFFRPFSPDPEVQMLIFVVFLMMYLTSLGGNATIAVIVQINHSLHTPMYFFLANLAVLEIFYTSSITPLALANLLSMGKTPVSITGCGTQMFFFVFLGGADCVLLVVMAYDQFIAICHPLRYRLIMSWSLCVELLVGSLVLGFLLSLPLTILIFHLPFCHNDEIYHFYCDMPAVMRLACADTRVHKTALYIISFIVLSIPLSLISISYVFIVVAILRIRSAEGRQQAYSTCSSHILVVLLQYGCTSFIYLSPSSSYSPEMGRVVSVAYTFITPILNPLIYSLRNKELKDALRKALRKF
How it was run: as §1

OR10W1 (Homo sapiens) = molecular target: T13, OR10W1 (Homo sapiens) (UniProt Q8NGF6)
T13 sequence (whole entry): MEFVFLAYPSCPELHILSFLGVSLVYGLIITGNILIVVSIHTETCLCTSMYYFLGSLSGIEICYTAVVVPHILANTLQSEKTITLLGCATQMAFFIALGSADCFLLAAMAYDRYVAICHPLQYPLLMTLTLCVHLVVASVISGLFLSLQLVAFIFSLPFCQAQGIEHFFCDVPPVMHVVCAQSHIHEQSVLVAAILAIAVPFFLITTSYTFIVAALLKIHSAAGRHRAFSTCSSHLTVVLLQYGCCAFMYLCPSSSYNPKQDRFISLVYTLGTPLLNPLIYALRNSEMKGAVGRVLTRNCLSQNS
How it was run: as §1

OR10X1 (Homo sapiens) = molecular target: T14, OR10X1 (Homo sapiens) (UniProt Q8NGY0)
T14 sequence (whole entry): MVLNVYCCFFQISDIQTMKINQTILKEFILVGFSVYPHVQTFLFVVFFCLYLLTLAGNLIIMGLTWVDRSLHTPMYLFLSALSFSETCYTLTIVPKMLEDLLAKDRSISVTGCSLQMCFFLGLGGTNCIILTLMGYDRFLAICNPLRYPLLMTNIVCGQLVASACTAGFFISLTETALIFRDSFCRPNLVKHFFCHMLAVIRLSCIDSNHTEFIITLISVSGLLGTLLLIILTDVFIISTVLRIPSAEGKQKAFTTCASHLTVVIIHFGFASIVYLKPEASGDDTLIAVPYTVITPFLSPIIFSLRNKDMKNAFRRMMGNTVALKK
How it was run: as §1

OR10Z1 (Homo sapiens) = molecular target: T15, OR10Z1 (Homo sapiens) (UniProt Q8NGY1)
T15 sequence (whole entry): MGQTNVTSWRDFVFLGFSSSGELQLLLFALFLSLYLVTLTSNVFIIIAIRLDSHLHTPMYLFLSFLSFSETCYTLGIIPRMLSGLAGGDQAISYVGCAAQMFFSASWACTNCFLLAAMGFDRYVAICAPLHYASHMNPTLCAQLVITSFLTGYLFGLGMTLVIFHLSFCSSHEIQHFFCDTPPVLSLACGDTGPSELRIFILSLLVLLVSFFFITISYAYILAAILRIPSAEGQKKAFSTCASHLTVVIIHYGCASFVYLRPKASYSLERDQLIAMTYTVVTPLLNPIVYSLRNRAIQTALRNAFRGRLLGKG
How it was run: as §1

OR11A1 (Homo sapiens) = molecular target: T16, OR11A1 (Homo sapiens) (UniProt Q9GZK7)
T16 sequence (whole entry): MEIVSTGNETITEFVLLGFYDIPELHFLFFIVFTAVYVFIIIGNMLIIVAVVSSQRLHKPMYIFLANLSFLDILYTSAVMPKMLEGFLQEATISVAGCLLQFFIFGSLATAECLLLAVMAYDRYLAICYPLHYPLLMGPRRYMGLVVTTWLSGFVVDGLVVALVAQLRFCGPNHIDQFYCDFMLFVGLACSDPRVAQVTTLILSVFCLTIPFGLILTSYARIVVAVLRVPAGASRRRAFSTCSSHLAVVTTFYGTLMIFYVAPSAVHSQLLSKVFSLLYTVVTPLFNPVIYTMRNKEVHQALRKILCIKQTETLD
How it was run: as §1

OR11G2 (Homo sapiens) = molecular target: T17, OR11G2 (Homo sapiens) (UniProt Q8NGC1)
T17 sequence (whole entry): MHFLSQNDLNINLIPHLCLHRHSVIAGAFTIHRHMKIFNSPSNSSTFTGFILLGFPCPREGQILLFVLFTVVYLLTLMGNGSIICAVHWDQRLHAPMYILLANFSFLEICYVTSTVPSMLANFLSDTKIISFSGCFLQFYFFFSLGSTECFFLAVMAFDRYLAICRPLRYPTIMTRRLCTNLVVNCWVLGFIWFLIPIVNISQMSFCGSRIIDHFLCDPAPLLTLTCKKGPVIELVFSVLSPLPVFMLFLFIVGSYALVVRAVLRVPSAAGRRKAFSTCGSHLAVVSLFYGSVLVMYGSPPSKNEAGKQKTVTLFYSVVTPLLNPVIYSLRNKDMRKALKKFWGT
How it was run: as §1

OR11H1 (Homo sapiens) = molecular target: T18, OR11H1 (Homo sapiens) (UniProt Q8NG94)
T18 sequence (whole entry): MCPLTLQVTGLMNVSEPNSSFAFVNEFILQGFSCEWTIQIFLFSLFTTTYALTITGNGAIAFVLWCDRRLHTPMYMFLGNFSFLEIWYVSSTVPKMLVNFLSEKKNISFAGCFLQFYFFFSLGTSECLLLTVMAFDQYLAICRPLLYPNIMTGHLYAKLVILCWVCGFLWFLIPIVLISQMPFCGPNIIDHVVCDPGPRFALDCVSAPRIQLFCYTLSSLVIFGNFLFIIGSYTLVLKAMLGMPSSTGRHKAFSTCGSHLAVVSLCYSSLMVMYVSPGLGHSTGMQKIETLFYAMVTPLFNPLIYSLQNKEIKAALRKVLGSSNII
How it was run: as §1

Measured: odorant receptor agonist call;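 note: active if original authors judged signal statistically different from baseline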

CCC1OC(C)=C(O)C1=O (centres undefined)
inactive: all assays above

C=C(C)C1CCC(C)C(=O)C1 (centres undefined)
inactive: OR10J5 (Homo sapiens)
